ChEMBL document CHEMBL1129319, “Design and synthesis of new linear and cyclic bradykinin antagonists” (J Med Chem, 1996)
Activity calls are given as the source filed them. The calls are words filed in the database; no cut-off is given here. Numbered stars: 1 amine (or outer) side, 2 acyl side, 3 side chain; on linkers, the order of the positions; unused ones are H or OH. Square brackets hold non-standard residues; d marks the D form. Peptide text beside a SMILES is read from it. * marks the point of attachment. ξ: configuration not given here. X1 = NC(N)=NCCC[C@@H](NC(=O)[C@H](Cc1ccccc1)NC(=O)N1CCC[C@H]1C(=O)[C@H](CO)N*)C(=O)O; Pentanoyl(5-guanidino) = NC(N)=NCCCCC(=O)*; Butanoyl(4-guanidino) = N=C(N)NCCCC(=O)*; Oic(3aξ,7aξ) = O=C(O)[C@@H]1CC2CCCCC2N1; NH(CH2)9CO = O=C(CCCCCCCCCN[*:1])[*:2]; Tic = O=C(O)[C@@H]1Cc2ccccc2CN1; 2Thi = N[C@@H](Cc1cccs1)C(=O)O; X2 = N=C(N)NCCCCCC(=O)*; GABA = NCCCC(=O)O

Legend:
B2 bradykinin receptor = target: T1, B2 bradykinin receptor (Oryctolagus cuniculus, UniProt Q28642); assay: In vitro antagonistic activity against kinin-induced rabbit jugular vein contraction.; type: functional; settings: for Kb: read-out: pA2 (converted)
T1 sequence (Q28642 whole entry): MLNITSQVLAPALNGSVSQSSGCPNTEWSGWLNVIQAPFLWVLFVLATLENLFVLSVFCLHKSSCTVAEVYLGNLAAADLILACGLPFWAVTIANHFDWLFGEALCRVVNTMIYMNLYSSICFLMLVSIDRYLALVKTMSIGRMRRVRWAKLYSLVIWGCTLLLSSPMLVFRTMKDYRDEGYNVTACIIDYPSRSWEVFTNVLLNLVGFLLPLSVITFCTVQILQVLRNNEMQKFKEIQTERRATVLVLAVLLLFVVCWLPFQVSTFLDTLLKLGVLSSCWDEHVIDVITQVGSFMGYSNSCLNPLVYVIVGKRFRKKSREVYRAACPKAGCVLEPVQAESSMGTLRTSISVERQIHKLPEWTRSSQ
Outline: (§1)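 Rabbit jugular vein rings (B2 tissue), reference KCl 60 mM contraction then 45 min rest; antagonist, usually 10-7, 10^-6 and 10^-5 M, incubated 45 min before cumulative bradykinin; one curve per ring; pA2 by Tallarida's method with Schild slope constrained to unity, or pKB from EC50 ratio when activity appeared only at 10^-5 M.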

[1] = target: T2, B2 bradykinin receptor (Homo sapiens) (UniProt P30411); assay: Antagonistic activity against bradykinin B2 receptor as human umbilical vein contraction; in = inactive at 10e-5M; type: functional, tissue-based
T2 sequence (whole entry): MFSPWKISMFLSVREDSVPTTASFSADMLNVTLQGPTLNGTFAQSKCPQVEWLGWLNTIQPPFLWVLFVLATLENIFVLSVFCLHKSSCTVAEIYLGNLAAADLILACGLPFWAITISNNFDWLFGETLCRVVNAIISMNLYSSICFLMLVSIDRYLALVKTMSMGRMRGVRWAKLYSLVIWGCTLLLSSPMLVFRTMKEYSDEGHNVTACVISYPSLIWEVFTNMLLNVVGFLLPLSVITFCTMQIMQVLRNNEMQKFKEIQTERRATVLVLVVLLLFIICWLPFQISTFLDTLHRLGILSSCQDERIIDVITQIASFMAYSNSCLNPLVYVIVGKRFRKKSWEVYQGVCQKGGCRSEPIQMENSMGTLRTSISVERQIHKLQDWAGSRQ
Outline: (§2)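 Endothelium-denuded human umbilical vein rings in Krebs (37 °C, 95% O2/5% CO2, pH 7.40), 2-4 g load, pretreated with indomethacin 5 × 10^-6 M and L-nitroarginine 10^-4 M; antagonist incubated 45 min before a single cumulative bradykinin curve per ring; isometric contraction as % of KCl (60 mM) reference; pKB from KB = [Ant]/(concentration ratio − 1).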

[2] = target: T3, B2 bradykinin receptor (Oryctolagus cuniculus) (UniProt Q28642); assay: In vitro antagonistic activity against kinin-induced rabbit jugular vein contraction by bradykinin B2 receptor; in = inactive at 10e-5M; type: functional; outline: as §1
T3 sequence (whole entry): T1 sequence (Q28642 whole entry)

[3] = target: T3, B2 bradykinin receptor (Oryctolagus cuniculus); assay: In vitro antagonistic activity against kinin-induced rabbit jugular vein contraction by bradykinin B2 receptor; in = inactive at 10e-5M.; type: functional; outline: as §1
[4] = target: T2, B2 bradykinin receptor (Homo sapiens); assay: Antagonistic activity against bradykinin B2 receptor as human umbilical vein contraction; type: functional, tissue-based; outline: as §2

Row | SMILES | Kb (B2 bradykinin receptor) [nM] | also measured
1 | C[C@@H]1NC(=O)CNC(=O)[C@H](CCCN=C(N)N)NC(=O)[C@@H]2CC3CCCCC3N2C(=O)[C@H]2Cc3ccccc3CN2C1=O (some centres undefined) | 240 | –
2 | NC(N)=NCCC[C@H](NC(=O)[C@@H]1CC2CCCCC2N1C(=O)[C@@H]1Cc2ccccc2CN1C(=O)[C@H](CO)NC(=O)[C@@H](N)Cc1ccccc1)C(=O)O (some centres undefined) (H-FS[Tic][Oic(3aξ,7aξ)]R-OH) | 912 | –
3 | N=C(N)NCCC[C@@H]1NC(=O)[C@@H]2CC3CCCCC3N2C(=O)[C@H]2Cc3ccccc3CN2C(=O)[C@H](Cc2cccs2)NC(=O)CCCNC1=O (some centres undefined) | 324 | pKb [1]: inactive
4 | N=C(N)NCCC[C@H](NC(=O)[C@@H]1CC2CCCCC2N1C(=O)[C@@H]1Cc2ccccc2CN1C(=O)[C@H](CO)NC(=O)[C@@H]1Cc2ccccc2CN1)C(=O)O (some centres undefined) (H-[Tic]S[Tic][Oic(3aξ,7aξ)]R-OH) | – | pA2 [2]: inactive
5 | NCCCC(=O)N[C@@H](Cc1cccs1)C(=O)N1Cc2ccccc2C[C@H]1C(=O)N1C2CCCCC2C[C@H]1C(=O)N[C@@H](CCCN=C(N)N)C(=O)O (some centres undefined) (H-[GABA][2Thi][Tic][Oic(3aξ,7aξ)]R-OH) | 251 | pKb [1]: inactive
6 | C[C@@H]1NC(=O)[C@H](Cc2c[nH]c3ccccc23)NC(=O)CCCNC(=O)[C@H](CCCN=C(N)N)NC(=O)[C@@H]2CC3CCCCC3N2C(=O)[C@H]2Cc3ccccc3CN2C1=O (some centres undefined) | 490 | –
7 | N=C(N)NCCCCCC(=O)N[C@@H](Cc1cccs1)C(=O)N1Cc2ccccc2C[C@H]1C(=O)N1C2CCCCC2C[C@H]1C(=O)N[C@@H](CCCNC(=N)N)C(=O)O (some centres undefined) (X2-[2Thi][Tic][Oic(3aξ,7aξ)]R-OH) | 3390 | –
8 | NCCCC[C@@H]1NC(=O)[C@H](CCCN=C(N)N)NC(=O)[C@@H]2C[C@@H]3CCCC[C@@H]3N2C(=O)[C@H]2Cc3ccccc3CN2C(=O)[C@H](Cc2cccs2)NC1=O | – | pA2 (B2 bradykinin receptor): 6.84
9 | N=C(N)NCCCCC(=O)N[C@@H](Cc1cccs1)C(=O)N1Cc2ccccc2C[C@H]1C(=O)N1C2CCCCC2C[C@H]1C(=O)N[C@@H](CCCNC(=N)N)C(=O)O (some centres undefined) ({Pentanoyl(5-guanidino)}-[2Thi][Tic][Oic(3aξ,7aξ)]R-OH) | 3020 | –
10 | N=C(N)NCCC[C@@H]1NC(=O)[C@@H]2CC3CCCCC3N2C(=O)[C@H]2Cc3ccccc3CN2C(=O)[C@H](CO)NC(=O)[C@H](Cc2cccs2)NC(=O)CCCNC1=O (some centres undefined) | 45.7 | –
11 | N=C(N)NCCCC(=O)N[C@@H](Cc1cccs1)C(=O)N1Cc2ccccc2C[C@H]1C(=O)N1C2CCCCC2C[C@H]1C(=O)N[C@@H](CCCNC(=N)N)C(=O)O (some centres undefined) ({Butanoyl(4-guanidino)}-[2Thi][Tic][Oic(3aξ,7aξ)]R-OH) | – | pA2 [3]: inactive
12 | NC(N)=NCCC[C@H](NC(=O)[C@@H](Cc1ccccc1)NC(=O)[C@@H](N)CCCN=C(N)N)C(=O)N1CCC[C@H]1C(=O)N1CCC[C@H]1C(=O)NCC(=O)N[C@@H](Cc1ccccc1)C(=O)N[C@@H](CO)C(=O)[C@@H]1CCCN1C(=O)N[C@@H](Cc1ccccc1)C(=O)N[C@H](CCCN=C(N)N)C(=O)O (H-R[dF]RPPGF-X1) | – | pKb [4]: 5.16
13 | NCC(=O)N[C@@H](Cc1ccccc1)C(=O)N1Cc2ccccc2C[C@H]1C(=O)N1C2CCCCC2C[C@H]1C(=O)N[C@@H](CCCN=C(N)N)C(=O)O (some centres undefined) (H-GF[Tic][Oic(3aξ,7aξ)]R-OH) | 851 | pKb [1]: inactive
14 | N=C(N)NCCC[C@@H]1NC(=O)[C@@H]2CC3CCCCC3N2C(=O)[C@H]2Cc3ccccc3CN2C(=O)[C@H](Cc2cccs2)NC(=O)CNC1=O (some centres undefined) | 40.7 | pKb [4]: 4.93
15 | NCCCC(=O)N[C@@H](Cc1ccccc1)C(=O)N1Cc2ccccc2C[C@H]1C(=O)N1C2CCCCC2C[C@H]1C(=O)N[C@@H](CCCN=C(N)N)C(=O)O (some centres undefined) (H-[GABA]F[Tic][Oic(3aξ,7aξ)]R-OH) | 363 | –
16 | NCCCCCCCCCC(=O)N[C@@H](Cc1cccs1)C(=O)N1Cc2ccccc2C[C@H]1C(=O)N1C2CCCCC2C[C@H]1C(=O)N[C@@H](CCCN=C(N)N)C(=O)O (some centres undefined) ({NH(CH2)9CO}-[2Thi][Tic][Oic(3aξ,7aξ)]R-OH) | 468 | –
17 | NCC(=O)N[C@@H](Cc1cccs1)C(=O)N1Cc2ccccc2C[C@H]1C(=O)N1C2CCCCC2C[C@H]1C(=O)N[C@@H](CCCN=C(N)N)C(=O)O (some centres undefined) (H-G[2Thi][Tic][Oic(3aξ,7aξ)]R-OH) | – | pKb [4]: 4.79; pA2 [3]: inactive
18 | C[C@@H]1NC(=O)[C@@H](Cc2ccccc2)NC(=O)CCCNC(=O)[C@H](CCCN=C(N)N)NC(=O)[C@@H]2CC3CCCCC3N2C(=O)[C@H]2Cc3ccccc3CN2C1=O (some centres undefined) | – | pA2 [3]: inactive
19 | NC(N)=NCCC[C@H](NC(=O)[C@@H]1CC2CCCCC2N1C(=O)[C@@H]1Cc2ccccc2CN1C(=O)[C@H](CO)NC(=O)[C@@H](N)Cc1cccs1)C(=O)O (some centres undefined) (H-[2Thi]S[Tic][Oic(3aξ,7aξ)]R-OH) | – | pA2 [2]: inactive
20 | CN1CC(=O)N[C@@H](Cc2cccs2)C(=O)N2Cc3ccccc3C[C@@H]2C(=O)N2C3CCCCC3C[C@H]2C(=O)N[C@@H](CCCN=C(N)N)C1=O (some centres undefined) | 219 | –
21 | NC(N)=NCCC[C@@H]1NC(=O)[C@@H]2CC3CCCCC3N2C(=O)[C@H]2Cc3ccccc3CN2C(=O)[C@H](CO)NC(=O)[C@H](Cc2cccs2)NC(=O)CCNC1=O (some centres undefined) | 75.9 | –
22 | NC(N)=NCCC[C@H](NC(=O)[C@@H]1CC2CCCCC2N1C(=O)[C@@H]1Cc2ccccc2CN1C(=O)[C@H](Cc1cccs1)NC(=O)[C@@H](N)CCCN=C(N)N)C(=O)O (some centres undefined) (H-R[2Thi][Tic][Oic(3aξ,7aξ)]R-OH) | 794 | –
23 | C[C@@H]1NC(=O)CCCNC(=O)[C@H](CCCN=C(N)N)NC(=O)[C@@H]2CC3CCCCC3N2C(=O)[C@H]2Cc3ccccc3CN2C(=O)[C@H](CO)NC1=O (some centres undefined) | 309 | –
24 | N=C(N)NCCC[C@@H]1NC(=O)[C@H](CCCNC(=N)N)NC(=O)[C@@H]2CC3CCCCC3N2C(=O)[C@H]2Cc3ccccc3CN2C(=O)[C@H](Cc2cccs2)NC1=O (some centres undefined) | 75.9 | –
25 | N=C(N)NCCC[C@@H]1NC(=O)[C@@H]2CC3CCCCC3N2C(=O)[C@H]2Cc3ccccc3CN2C(=O)[C@H](CO)NC(=O)[C@@H]2Cc3ccccc3CN2C(=O)CCCNC1=O (some centres undefined) | 437 | –
26 | C[C@@H]1NC(=O)[C@H](Cc2cccs2)NC(=O)CCCNC(=O)[C@H](CCCN=C(N)N)NC(=O)[C@@H]2CC3CCCCC3N2C(=O)[C@H]2Cc3ccccc3CN2C1=O (some centres undefined) | 63.1 | –
27 | N=C(N)NCCC[C@@H]1NC(=O)[C@@H]2CC3CCCCC3N2C(=O)[C@H]2Cc3ccccc3CN2C(=O)[C@H](CO)NC(=O)[C@H](c2ccccc2)NC(=O)CCCNC1=O (some centres undefined) | 537 | –
28 | N=C(N)NCCC[C@@H]1NC(=O)[C@@H]2CC3CCCCC3N2C(=O)[C@H]2Cc3ccccc3CN2C(=O)[C@H](Cc2ccccc2)NC(=O)CNC1=O (some centres undefined) | 117 | pKb [4]: 5.13
